Assay results taken from ChEMBL document CHEMBL1938283, “Novel diamino imidazole and pyrrole-containing polyamides: Synthesis and DNA binding studies of mono- and diamino-phenyl-ImPy*Im polyamides designed to target 5'-ACGCGT-3'” (Bioorg Med Chem, 2012).
The source made the active and inactive calls. The rule behind the calls is not given here.

Assays:
[1] = Solubility of the compound in water; assay type: physicochemical; conditions: buffer
Nucleic Acid [2] = assay: Binding affinity to 5'-ACGCGT-3' sequence in 125 bp 5'-[32P]-radiolabeled DNA at 0.5 uM after 30 mins by DNase1 footprinting analysis; assay type: nucleic-acid assay
Method in brief: (§1)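 A 125 bp radiolabeled PCR fragment was incubated 30 min at room temperature with polyamide in 10 mM Tris, 10 mM NaCl, pH 7. DNase I (0.02 U, with Mg2+/Mn2+, pH 8.0) then cleaved for 3 min, stopped by freezing on dry ice. Products were resolved on a denaturing 10% polyacrylamide urea gel and read by autoradiography.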

Nucleic Acid [3] = assay: Binding affinity to 5'-ACGCGT-3' DNA assessed as change in melting temperature at 1:3 of DNA/compound ratio by spectrophotometry; assay type: nucleic-acid assay
Method in brief: (§2)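 UV thermal melt (Cary spectrophotometer) of each duplex, 1 µM DNA with 3 µM polyamide, in 10 mM phosphate buffer with 12.5 mM NaCl, 1 mM EDTA, pH 6.2. ΔTM is the melting temperature of the DNA–polyamide complex minus that of duplex DNA alone.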

Nucleic Acid [4] = assay: Binding affinity to 5'-AAATTT-3' DNA assessed as change in melting temperature at 1:3 of DNA/compound ratio by spectrophotometry; assay type: nucleic-acid assay; method in brief: as §2
Nucleic Acid [5] = assay: Binding affinity to 5'-ACACTT-3' DNA assessed as change in melting temperature at 1:3 of DNA/compound ratio by spectrophotometry; assay type: nucleic-acid assay; method in brief: as §2
Nucleic Acid [6] = assay: Binding affinity to 5'-ACGCGT-3' DNA at 9:500 of DNA/compound ratio by CD spectral analysis; assay type: nucleic-acid assay
Nucleic Acid [7] = assay: Binding affinity to 5'-AAATTT-3' DNA at 9:500 of DNA/compound ratio by CD spectral analysis; assay type: nucleic-acid assay
Nucleic Acid [8] = assay: Binding affinity to 5'-ACACTT-3' DNA at 9:500 of DNA/compound ratio by CD spectral analysis; assay type: nucleic-acid assay
Nucleic Acid [9] = assay: Binding affinity to 5'-ACGCGT-3' DNA by surface plasmon resonance-biosensor method; assay type: nucleic-acid assay
Method in brief: (§3)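 SPR biosensor at 25 °C. 5'-biotinylated DNA hairpins, about 400 RU, were captured on streptavidin chips, with one blank flow cell as reference. Running buffer was 0.01 M cacodylic acid pH 6.25, 0.1 M NaCl, 1 mM EDTA, 0.005% P20. Known polyamide concentrations were injected and fitted to one- or two-site models to give K1 and K2.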

Nucleic Acid [10] = assay: Binding affinity to 5'-AAGCTA-3' DNA by surface plasmon resonance-biosensor method; assay type: nucleic-acid assay; method in brief: as §3
Nucleic Acid [11] = assay: Binding affinity to 5'-AAATTT-3' DNA by surface plasmon resonance-biosensor method; assay type: nucleic-acid assay; method in brief: as §3
Nucleic Acid [12] = assay: Binding affinity to 5'-ACGCGT-3' DNA at 30:80 of DNA/compound ratio by isothermal titration calorimetry; assay type: nucleic-acid assay
Method in brief: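 ITC by the model-free method at 25 °C in 0.01 M cacodylic acid. Polyamide at 80 µM was injected into 30 µM DNA in 30 × 10 µL injections, every 300 s after a 300 s delay, up to a mole ratio of about 0.6:1. Integrated heats were corrected for nonspecific heats including dilution, and normalized ΔH was fitted linearly against mole ratio.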

Nucleic Acid [13] = assay: Binding affinity to DNA minor-groove 5'-ACGCGT-3' sequence at 9:500 of DNA/compound ratio by CD spectral analysis; assay type: nucleic-acid assay
Nucleic Acid [14] = assay: Binding affinity to 5'-ACGCGT-3' DNA assessed as macroscopic binding constant K1 by surface plasmon resonance-biosensor method; assay type: nucleic-acid assay; method in brief: as §3
Nucleic Acid [15] = assay: Binding affinity to 5'-AAGCTA-3' DNA assessed as macroscopic binding constant K1 by surface plasmon resonance-biosensor method; assay type: nucleic-acid assay; method in brief: as §3
Nucleic Acid [16] = assay: Binding affinity to 5'-ACGCGT-3' DNA assessed as macroscopic binding constant K2 by surface plasmon resonance-biosensor method; assay type: nucleic-acid assay; method in brief: as §3
Nucleic Acid [17] = assay: Binding affinity to 5'-AAGCTA-3' DNA assessed as macroscopic binding constant K2 by surface plasmon resonance-biosensor method; assay type: nucleic-acid assay; method in brief: as §3
Nucleic Acid [18] = assay: Binding affinity to 5'-ACGCGT-3' sequence in 125 bp 5'-[32P]-radiolabeled DNA at 0.05 uM after 30 mins by DNase1 footprinting analysis; assay type: nucleic-acid assay; method in brief: as §1
Nucleic Acid [19] = assay: Binding affinity to 5'-AAATTT-3' DNA assessed as macroscopic binding constant K1 by surface plasmon resonance-biosensor method; assay type: nucleic-acid assay; method in brief: as §3
Nucleic Acid [20] = assay: Binding affinity to DNA minor-groove 5'-ACGCGT-3' sequence; assay type: nucleic-acid assay
Nucleic Acid [21] = assay: Binding affinity to DNA minor-groove 5'-ACCGGT-3' sequence; assay type: nucleic-acid assay
Nucleic Acid [22] = assay: Binding affinity to 5'-AAATTT-3' DNA; assay type: nucleic-acid assay
Nucleic Acid [23] = assay: Binding affinity to 5'-ACCGGT-3' sequence in 125 bp 5'-[32P]-radiolabeled DNA at 100 uM after 30 mins by DNase1 footprinting analysis; assay type: nucleic-acid assay; method in brief: as §1
Nucleic Acid [24] = assay: Binding affinity to 5'-ACACGT-3' sequence in 125 bp 5'-[32P]-radiolabeled DNA at 100 uM after 30 mins by DNase1 footprinting analysis; assay type: nucleic-acid assay; method in brief: as §1
Nucleic Acid [25] = assay: Binding affinity to 5'-AGCGCT-3' sequence in 125 bp 5'-[32P]-radiolabeled DNA at 100 uM after 30 mins by DNase1 footprinting analysis; assay type: nucleic-acid assay; method in brief: as §1
Nucleic Acid [26] = assay: Binding affinity to 5'-ACGCGT-3' sequence in 125 bp 5'-[32P]-radiolabeled DNA at 20 uM after 30 mins by DNase1 footprinting analysis; assay type: nucleic-acid assay; method in brief: as §1

Activity (Nucleic Acid [2]) | ΔTm (Nucleic Acid [3]) | ΔTm (Nucleic Acid [4]) | ΔTm (Nucleic Acid [5]) | Activity (Nucleic Acid [6]) | Kb (Nucleic Acid [9]) | Kb (Nucleic Acid [10]) | Activity (Nucleic Acid [11]) | Activity (Nucleic Acid [12]) | Activity (Nucleic Acid [13]) | K (Nucleic Acid [14]) | K (Nucleic Acid [15]) | K (Nucleic Acid [16]) | K (Nucleic Acid [17]) | SMILES | other results
– | – | – | – | – | – | – | – | – | – | – | – | – | – | CN(C)CCNC(=O)c1nc(NC(=O)c2cc(NC(=O)c3nc(NC=O)cn3C)cn2CCCN)cn1C.Cl | solubility [1]: soluble
Active | > 25 °C | 7.6 °C | 0 °C | Active | 1.5 ×10⁷ /M | 2.1 ×10⁶ /M | inactive | Active | Active | 8.7 ×10⁵ /M | 2.9 ×10⁵ /M | 2.7 ×10⁸ /M | 1.2 ×10⁷ /M | CN(C)CCNC(=O)c1nc(NC(=O)c2cc(NC(=O)c3nc(NC(=O)c4ccccc4)cn3C)cn2CCCN)cn1C | Activity (Nucleic Acid [7]): Active; Activity (Nucleic Acid [8]): Active
Active | 9 °C | 1 °C | – | – | – | – | – | – | – | 1.9 ×10⁸ /M | – | – | – | CN(C)CCNC(=O)c1nc(NC(=O)c2cc(NC(=O)c3nc(NC=O)cn3C)cn2C)cn1C | Activity (Nucleic Acid [18]): Active; K (Nucleic Acid [19]): 5.3 ×10⁴ /M; K (Nucleic Acid [20]): 1.9 ×10⁸ /M; K (Nucleic Acid [21]): 2.2 ×10⁵ /M; K (Nucleic Acid [22]): 5.3 ×10⁴ /M
– | 9 °C | 0 °C | 0 °C | Active | 4.8 ×10⁶ /M | 2.5 ×10⁵ /M | inactive | Active | Active | 6.1 ×10⁴ /M | 2.3 ×10⁵ /M | 3.7 ×10⁸ /M | 2.8 ×10⁵ /M | CN(C)CCNC(=O)c1nc(NC(=O)c2cc(NC(=O)c3nc(NC(=O)c4ccccc4)cn3C)cn2C)cn1C | Activity (Nucleic Acid [23]): inactive; Activity (Nucleic Acid [24]): inactive; Activity (Nucleic Acid [25]): inactive; Activity (Nucleic Acid [26]): Active
